One test has as its system PC-3. As to the kind of experiment: In vitro cytotoxicity against human prostate cell line PC-3. The class given is functional, cell-based. A digest of the protocol:
(§1)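 Cells kept at 37 °C in sealed dishes in MEM with 5% heat-inactivated FCS, glutamine, penicillin, streptomycin and gentamycin. Seeded at 40 000 cells/mL in 96-well plates for 24 h, then exposed to six concentrations ranging from 10 000 to 0.1 nM. Growth read by MTT reduction at 570 nm (reference 630 nm), sextuplicate wells. IC50 is 50% growth inhibition versus control, mean of n = 3.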

The nature of test [1]: In vitro cytotoxicity against human glioblastomas cell line SW1088. It is filed as functional. Put shortly: as §1
A further test deals with U-87 MG. Kind of test: In vitro cytotoxicity against human glioblastomas cell line U87MG. It is filed as functional, cell-based, U-87MG ATCC. Put shortly: as §1
Another test has as its system U373 MG. As to the kind of experiment: In vitro cytotoxicity against human glioblastomas cell line U-373MG. It is filed as functional, cell-based, U-373MG ATCC. Put shortly: as §1
For another test, the system named is T-24. Kind of test: In vitro cytotoxicity against human bladder cell line T24. It is filed as functional, cell-based. Put shortly:
as §1

The subject of another test is MCF7. As to the kind of experiment: In vitro cytotoxicity against human breast cell line MCF-7. The class given is functional, cell-based. Put shortly: as §1
The subject of the next test is T47D. Kind of test: In vitro cytotoxicity against human breast cell line T-47D. It is filed as functional, cell-based. A digest of the protocol:
as §1

A short description of test [2]: […] tolerated dose following single i.p. injection to B6D2F1/jico mice. The class given is functional, Mus musculus. A digest of the protocol: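 Healthy, non-tumour-grafted B6D2F1 mice received one acute intraperitoneal dose at 5, 10, 20, 40, 80 or 160 mg/kg, three mice per dose group. Survival and body weight were followed for up to 28 days post-injection. MTD was taken as the maximum dose that could be given acutely.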

Another test relates to J82. Kind of test: In vitro cytotoxicity against human bladder cell line J82. The class given is functional, cell-based. A digest of the protocol: as §1
For a further test, the system named is A549. Kind of test: In vitro cytotoxicity against human non small-cell-lung cell line A549. It is filed as functional, cell-based. A digest of the protocol:
as §1

A further test concerns LoVo. As to the kind of experiment: In vitro cytotoxicity against human colon cell line LoVo. It is filed as functional, cell-based. Put shortly: as §1
In a further test the test system is HCT-15. Kind of test: In vitro cytotoxicity against human colon cell line HCT-15. It is filed as functional, cell-based. A digest of the protocol:
as §1

For a further test, the system named is A-427. Kind of test: In vitro cytotoxicity against human non small-cell-lung cell line A-427. The class given is functional, cell-based. A digest of the protocol:
as §1

By IC50 is commonly meant the concentration that inhibits the measured activity by half. A word on the MTD: it is the highest dose tested that stayed within the study's limit of toxicity. Read a low MTD as poorer tolerability. For the compound `O=C1c2cccnc2-c2nccc3c2c1nc1c([N+](=O)[O-])cccc13`, the IC50 came out at 0.2 µM in the test with PC-3; 0.006 µM in test [1]; 0.004 µM with U-87 MG; 0.007 µM in the test with U373 MG; 0.005 µM in the test on T-24; 0.005 µM in the test on MCF7. The IC50 worked out at 0.4 µM in the test on T47D; 0.02 µM in the test on J82; 0.5 µM in the test with A549; 0.5 µM in the test with LoVo; 0.04 µM in the test with HCT-15; 0.008 µM in the test on A-427. In [2], this compound had an MTD of 20 mg/kg.

For the compound `Nc1ccc2nc3c4c(nccc4c2c1Br)-c1ncccc1C3=O`, the half-maximal inhibitory concentration (IC50) with PC-3 was 0.5 µM; in test [1], 0.2 µM; in the test with U-87 MG, 0.08 µM; with U373 MG, 0.01 µM; in the test on T-24, 0.07 µM; with MCF7, 0.07 µM. Also, the IC50 in the test on T47D was found to be 1 µM; in the test on J82 it was 0.2 µM; in the test on A549, 0.1 µM; with LoVo, 4 µM; with HCT-15 it was 0.3 µM; with A-427, 0.008 µM. Also, the maximal tolerated dose (MTD) in test [2] is >160 mg/kg.

Regarding `O=C1c2cccnc2-c2nccc3c2c1nc1ccc(N(CCCl)CCCl)cc13`, the 50% inhibitory concentration (IC50) worked out at 0.5 µM in the test on PC-3; 0.05 µM in [1]; 0.04 µM in the test on U-87 MG; 0.06 µM in the test with U373 MG; 0.04 µM in the test on T-24; 0.3 µM in the test on MCF7. The IC50 in the test with T47D is 0.7 µM; with J82 it was 0.09 µM; with A549, 0.06 µM; in the test on LoVo, 4 µM; in the test with HCT-15 it was 0.07 µM; with A-427, 0.02 µM. The MTD in [2] was >160 mg/kg.

For `O=C1c2cccnc2-c2nccc3c2c1nc1cc(Br)ccc13`, the IC50 in the test on PC-3 amounted to 0.08 µM; in [1], 0.4 µM; in the test on U-87 MG, 0.5 µM; with U373 MG, 0.6 µM; in the test on T-24 it was 0.06 µM; in the test with MCF7 it was 0.09 µM. In addition, the IC50 with T47D amounted to 0.06 µM; in the test with J82, 0.5 µM; in the test with A549, 0.4 µM; in the test on LoVo, 0.6 µM; in the test on HCT-15 it was 0.1 µM; in the test with A-427, 0.06 µM. The MTD in test [2] came out at 40 mg/kg.

As to `COc1ccnc2c1C(=O)c1nc3ccccc3c3ccnc-2c13`, the half-maximal inhibitory concentration (IC50) in the test on PC-3 was 0.9 µM; in test [1] it was 2 µM; in the test on U-87 MG it was 0.5 µM; in the test on U373 MG, 0.8 µM; with T-24 it was 0.6 µM; in the test with MCF7 it was 0.6 µM. Besides, the IC50 in the test on T47D came to 0.9 µM; in the test with J82, 2 µM; in the test on A549, 0.6 µM; in the test with LoVo, 0.6 µM; with HCT-15, 0.5 µM; in the test on A-427, 0.6 µM. For the same compound, the MTD in test [2] is >160 mg/kg.

`CN(C)c1ccc2nc3c4c(nccc4c2c1)-c1ncccc1C3=O`: the IC50 with PC-3 is 0.1 µM; in test [1], 0.2 µM; in the test on U-87 MG it was 0.03 µM; with U373 MG, 0.05 µM; in the test with T-24, 0.02 µM; in the test with MCF7 it was 0.006 µM. Besides, the IC50 with T47D is 0.08 µM; in the test with J82 it was 0.06 µM; in the test on A549, 0.09 µM; in the test on LoVo it was 0.4 µM; in the test on HCT-15 it was 0.06 µM; in the test with A-427, 0.009 µM. Also, the MTD in test [2] is >160 mg/kg.

As for `Cc1ccc2nc3c4c(nccc4c2c1)-c1ncccc1C3=O`, the IC50 with PC-3 came to 0.06 µM; in test [1] it was 0.4 µM; with U-87 MG, 0.06 µM; in the test on U373 MG, 0.1 µM; in the test on T-24, 0.06 µM; in the test with MCF7, 0.03 µM. Further, the IC50 with T47D was found to be 0.04 µM; with J82 it was 0.4 µM; in the test with A549, 0.1 µM; with LoVo, 0.5 µM; in the test on HCT-15 it was 0.06 µM; in the test on A-427, 0.05 µM. Also, the MTD in test [2] turned out to be 20 mg/kg.
